Measurements taken from ChEMBL document CHEMBL1914395, “Design, synthesis, and biological evaluation of callophycin A and analogues as potential chemopreventive and anticancer agents” (Bioorg Med Chem, 2011).

Target: NAD(P)H dehydrogenase [quinone] 1 (Mus musculus) (UniProt Q64669)
Assay: Induction of quinone reductase 1 activity in mouse Hepa-1c1c7 cells at 50 uM by MTT assay relative to untreated control
Type: cell-based
Settings: not given
Outline: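 Hepa 1c1c7 murine hepatoma cells treated with compound at 50 μM. QR1 measured by NADPH-dependent, menadiol-mediated reduction of MTT to formazan. Protein measured by crystal violet staining of identical plates. Specific activity is nmol formazan per mg protein per min. Induction ratio is treated versus DMSO-treated control.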

Chain of NAD(P)H dehydrogenase [quinone] 1 (Mus musculus) (Q64669 whole entry): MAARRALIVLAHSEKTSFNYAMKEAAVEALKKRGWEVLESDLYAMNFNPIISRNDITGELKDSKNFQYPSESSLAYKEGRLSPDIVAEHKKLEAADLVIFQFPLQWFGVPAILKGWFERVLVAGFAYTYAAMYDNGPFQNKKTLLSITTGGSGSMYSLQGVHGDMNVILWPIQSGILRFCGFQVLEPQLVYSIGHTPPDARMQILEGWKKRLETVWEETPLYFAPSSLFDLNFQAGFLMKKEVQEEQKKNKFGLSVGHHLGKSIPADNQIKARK

Structure (SMILES) | Ratio
COC(=O)[C@@H]1Cc2c([nH]c3ccccc23)CN1C(=O)NCCc1ccccc1 | 0.5
COC(=O)[C@H]1Cc2c([nH]c3ccccc23)CN1S(=O)(=O)c1ccc(Br)cc1 | 2.1
COC(=O)[C@H]1Cc2c([nH]c3ccccc23)CN1C(=O)NC12CC3CC(CC(C3)C1)C2 | 0.4
CCCCCNC(=O)N1Cc2[nH]c3ccccc3c2C[C@H]1C(=O)OC | 4.9

Test system: MCF7
Assay: Antiproliferative activity against human MCF7 cells after 72 hrs by SRB assay
Type: functional, cell-based
Settings: MCF7, 72 h
Outline: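 MCF7 cells, 1 × 10^4 per well, plated directly onto compounds and incubated 72 h at 37°C, 5% CO2. Fixed with 10% TCA, stained with 0.4% SRB in 1% acetic acid. Bound dye dissolved in 10 mM Tris pH 10.0, absorbance read at 515 nm. Survival expressed relative to DMSO-treated controls.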

Structure (SMILES) | IC50 [µM]
COC(=O)[C@@H]1Cc2c([nH]c3ccccc23)CN1C(=O)NCCc1ccccc1 | 25.4
COC(=O)[C@H]1Cc2c([nH]c3ccccc23)CN1S(=O)(=O)c1ccc(Br)cc1 | 42.1
COC(=O)[C@H]1Cc2c([nH]c3ccccc23)CN1C(=O)NC12CC3CC(CC(C3)C1)C2 | 14.7
CCCCCNC(=O)N1Cc2[nH]c3ccccc3c2C[C@H]1C(=O)OC | 38.4

Test system: HEK293
Assay: Inhibition of TNF-alpha-induced NFkappaB activation in human HEK293 cells at 50 uM after 6 hrs by luciferase assay relative to control
Type: cell-based
Settings: not given
Outline: (§1)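 Cells incubated 6 h with TNFα plus test compound, then luciferase activity measured. Results expressed as percent of TNFα-treated control. Screening concentration 50 μM.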

Structure (SMILES) | inhibition [%]
COC(=O)[C@@H]1Cc2c([nH]c3ccccc23)CN1C(=O)NCCc1ccccc1 | 87.7
COC(=O)[C@H]1Cc2c([nH]c3ccccc23)CN1S(=O)(=O)c1ccc(Br)cc1 | 43.7
COC(=O)[C@H]1Cc2c([nH]c3ccccc23)CN1C(=O)NC12CC3CC(CC(C3)C1)C2 | 36.5
CCCCCNC(=O)N1Cc2[nH]c3ccccc3c2C[C@H]1C(=O)OC | 35.5

Target: NAD(P)H dehydrogenase [quinone] 1 (Mus musculus) (UniProt Q64669)
Assay: Induction of quinone reductase 1 in mouse Hepa 1c1c7 cells assessed as concentration of compound required to double enzyme activity by MTT assay
Type: cell-based
Settings: not given
Outline: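 Dose-response in Hepa 1c1c7 cells, run for substances with induction ratio >2 at 50 μM. QR1 activity measured as menadiol-mediated, NADPH-dependent MTT reduction to formazan, normalised to crystal violet protein content. CD is the concentration that doubles specific activity relative to DMSO control.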

Structure (SMILES) | CD [µM]
COC(=O)[C@H]1Cc2c([nH]c3ccccc23)CN1S(=O)(=O)c1ccc(Br)cc1 | 29.7
CCCCCNC(=O)N1Cc2[nH]c3ccccc3c2C[C@H]1C(=O)OC | 3.8

Target: T1, Nitric oxide synthase, inducible (Mus musculus) (UniProt P29477)
T1 sequence (whole entry): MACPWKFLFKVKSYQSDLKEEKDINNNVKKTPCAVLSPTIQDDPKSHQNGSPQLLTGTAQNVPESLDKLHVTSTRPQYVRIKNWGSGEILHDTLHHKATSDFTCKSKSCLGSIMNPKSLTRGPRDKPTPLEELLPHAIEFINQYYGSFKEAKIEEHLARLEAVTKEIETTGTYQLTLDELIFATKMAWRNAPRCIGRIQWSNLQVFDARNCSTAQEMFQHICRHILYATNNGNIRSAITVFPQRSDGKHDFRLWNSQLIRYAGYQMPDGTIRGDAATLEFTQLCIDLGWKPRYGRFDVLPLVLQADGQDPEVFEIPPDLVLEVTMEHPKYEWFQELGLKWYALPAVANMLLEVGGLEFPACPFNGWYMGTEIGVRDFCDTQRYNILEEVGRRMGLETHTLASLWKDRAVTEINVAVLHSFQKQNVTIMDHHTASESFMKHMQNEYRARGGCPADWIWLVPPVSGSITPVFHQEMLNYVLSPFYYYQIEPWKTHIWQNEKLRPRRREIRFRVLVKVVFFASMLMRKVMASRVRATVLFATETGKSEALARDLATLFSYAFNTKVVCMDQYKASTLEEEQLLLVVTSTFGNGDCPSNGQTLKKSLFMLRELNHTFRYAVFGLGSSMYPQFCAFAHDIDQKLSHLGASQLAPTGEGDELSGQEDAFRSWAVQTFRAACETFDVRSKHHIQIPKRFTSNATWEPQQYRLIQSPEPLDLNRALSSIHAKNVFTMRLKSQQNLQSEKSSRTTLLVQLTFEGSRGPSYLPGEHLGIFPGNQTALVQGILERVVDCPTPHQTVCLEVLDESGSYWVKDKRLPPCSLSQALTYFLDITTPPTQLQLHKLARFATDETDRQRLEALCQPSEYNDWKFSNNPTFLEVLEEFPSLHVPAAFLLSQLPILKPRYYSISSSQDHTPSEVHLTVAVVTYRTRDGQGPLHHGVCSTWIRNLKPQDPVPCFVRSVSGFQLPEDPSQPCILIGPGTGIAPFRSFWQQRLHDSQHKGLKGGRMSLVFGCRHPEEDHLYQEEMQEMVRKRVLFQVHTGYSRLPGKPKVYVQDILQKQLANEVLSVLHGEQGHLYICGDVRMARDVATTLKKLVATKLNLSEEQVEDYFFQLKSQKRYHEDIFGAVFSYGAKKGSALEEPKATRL
Assay: Inhibition of iNOS-mediated nitric oxide production in LPS-stimulated mouse RAW 264.7 cells at 50 uM pretreated 15 mins before LPS challenge measured after 20 hrs relative to control
Type: cell-based
Settings: not given
Outline: (§2)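 RAW 264.7 cells cultured 24 h at 37°C, then given serially diluted compounds for 15 min before LPS (1 μg/mL) for 20 h. Nitrite in the medium measured with Griess reagent at 540 nm against a sodium nitrite standard curve. Cytotoxicity checked by SRB under the same conditions.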

Structure (SMILES) | inhibition [%]
COC(=O)[C@@H]1Cc2c([nH]c3ccccc23)CN1C(=O)NCCc1ccccc1 | 48.2
COC(=O)[C@H]1Cc2c([nH]c3ccccc23)CN1S(=O)(=O)c1ccc(Br)cc1 | 3.8
COC(=O)[C@H]1Cc2c([nH]c3ccccc23)CN1C(=O)NC12CC3CC(CC(C3)C1)C2 | 64.7
CCCCCNC(=O)N1Cc2[nH]c3ccccc3c2C[C@H]1C(=O)OC | 8.7

Target: T2, Nitric oxide synthase, inducible (Mus musculus, UniProt P29477)
T2 sequence (P29477 whole entry): T1 sequence (whole entry)
Assay: Inhibition of iNOS-mediated nitric oxide production in LPS-stimulated mouse RAW 264.7 cells pretreated 15 mins before LPS challenge measured after 20 hrs relative to control
Type: cell-based
Settings: not given
Outline: as §2

Structure (SMILES) | IC50 [µM]
COC(=O)[C@H]1Cc2c([nH]c3ccccc23)CN1C(=O)NC12CC3CC(CC(C3)C1)C2 | 11.7

Target: NAD(P)H dehydrogenase [quinone] 1 (Mus musculus) (UniProt Q64669)
Assay: Induction of quinone reductase 1 activity in mouse Hepa-1c1c7 cells assessed as cell survival at 50 uM by MTT assay relative to control
Type: cell-based
Settings: not given

Structure (SMILES) | Survival [%]
COC(=O)[C@@H]1Cc2c([nH]c3ccccc23)CN1C(=O)NCCc1ccccc1 | 59.6
COC(=O)[C@H]1Cc2c([nH]c3ccccc23)CN1S(=O)(=O)c1ccc(Br)cc1 | 83.7
COC(=O)[C@H]1Cc2c([nH]c3ccccc23)CN1C(=O)NC12CC3CC(CC(C3)C1)C2 | 30.6
CCCCCNC(=O)N1Cc2[nH]c3ccccc3c2C[C@H]1C(=O)OC | 7.8

Test system: not listed separately
Assay: Inhibition of TNF-alpha-induced NFkappaB activation in human HEK293 cells after 6 hrs by luciferase assay
Type: cell-based
Settings: HEK293, 6 h
Outline: as §1

Structure (SMILES) | IC50 [µM]
COC(=O)[C@@H]1Cc2c([nH]c3ccccc23)CN1C(=O)NCCc1ccccc1 | 16.9

Test system: HEK293
Assay: Inhibition of TNF-alpha-induced NFkappaB activation in human HEK293 cells assessed as cell survival at 50 uM after 6 hrs by luciferase assay relative to control
Type: cell-based
Settings: not given

Structure (SMILES) | Survival [%]
COC(=O)[C@@H]1Cc2c([nH]c3ccccc23)CN1C(=O)NCCc1ccccc1 | 94.6
COC(=O)[C@H]1Cc2c([nH]c3ccccc23)CN1S(=O)(=O)c1ccc(Br)cc1 | 154
COC(=O)[C@H]1Cc2c([nH]c3ccccc23)CN1C(=O)NC12CC3CC(CC(C3)C1)C2 | 110
CCCCCNC(=O)N1Cc2[nH]c3ccccc3c2C[C@H]1C(=O)OC | 110

Target: T1, Nitric oxide synthase, inducible (Mus musculus)
Assay: Inhibition of iNOS-mediated nitric oxide production in LPS-stimulated mouse RAW 264.7 cells assessed as cell survival at 50 uM pretreated 15 mins before LPS challenge measured after 20 hrs relative to control
Type: cell-based
Settings: not given
Outline: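 RAW 264.7 cells were incubated at 37°C, 5% CO2 for 24 h. They were then exposed to compound for 15 min before LPS (1 μg/mL) was added for 20 h. Cytotoxicity was measured by SRB staining under the same conditions. Survival is expressed as % relative to vehicle-treated controls at 50 μM.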

Structure (SMILES) | Survival [%]
COC(=O)[C@@H]1Cc2c([nH]c3ccccc23)CN1C(=O)NCCc1ccccc1 | 68.9
COC(=O)[C@H]1Cc2c([nH]c3ccccc23)CN1S(=O)(=O)c1ccc(Br)cc1 | 89.7
COC(=O)[C@H]1Cc2c([nH]c3ccccc23)CN1C(=O)NC12CC3CC(CC(C3)C1)C2 | 63.2
CCCCCNC(=O)N1Cc2[nH]c3ccccc3c2C[C@H]1C(=O)OC | 94.9

Target: T3, Aromatase (Homo sapiens, UniProt P11511)
T3 sequence (P11511 whole entry): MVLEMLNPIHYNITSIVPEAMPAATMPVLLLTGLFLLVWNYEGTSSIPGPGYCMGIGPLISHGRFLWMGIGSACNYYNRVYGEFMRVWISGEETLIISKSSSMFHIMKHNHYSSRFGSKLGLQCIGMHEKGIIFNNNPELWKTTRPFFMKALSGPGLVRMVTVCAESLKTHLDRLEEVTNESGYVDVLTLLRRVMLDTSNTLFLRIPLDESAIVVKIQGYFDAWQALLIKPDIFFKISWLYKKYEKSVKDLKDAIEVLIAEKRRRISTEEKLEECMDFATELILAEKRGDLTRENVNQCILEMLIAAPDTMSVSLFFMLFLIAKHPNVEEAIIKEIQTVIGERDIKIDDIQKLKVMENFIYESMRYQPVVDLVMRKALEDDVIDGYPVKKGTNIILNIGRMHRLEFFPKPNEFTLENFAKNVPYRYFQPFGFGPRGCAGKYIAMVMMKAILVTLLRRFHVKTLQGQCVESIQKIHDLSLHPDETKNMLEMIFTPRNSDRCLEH
Assay: Inhibition of aromatase at 50 uM after 10 mins preincubation by plate reader relative to control
Settings: not given
Outline: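 CYP19 enzyme. Compound pre-incubated 10 min with an NADPH-regenerating system (NADP+, glucose 6-phosphate, G6PDH, MgCl2, albumin) in 50 mM potassium phosphate pH 7.4. Enzyme and 0.4 μM dibenzylfluorescein substrate then added, 30 min at 37 °C. Quenched with 2 N NaOH and incubated a further 2 h at 37 °C. Fluorescence read at ex 485/em 530 nm. Compound tested at 50 μM.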

Structure (SMILES) | inhibition at 50 µM [%]
COC(=O)[C@@H]1Cc2c([nH]c3ccccc23)CN1C(=O)NCCc1ccccc1 | 31.8
COC(=O)[C@H]1Cc2c([nH]c3ccccc23)CN1S(=O)(=O)c1ccc(Br)cc1 | 35.5
COC(=O)[C@H]1Cc2c([nH]c3ccccc23)CN1C(=O)NC12CC3CC(CC(C3)C1)C2 | 39.9
CCCCCNC(=O)N1Cc2[nH]c3ccccc3c2C[C@H]1C(=O)OC | -0.04

Test system: MCF7
Assay: Antiproliferative activity against human MCF7 cells assessed as survival at 50 uM after 72 hrs by SRB assay relative to control
Type: functional
Settings: MCF7, 72 h, read-out: Survival
Outline: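 MCF7 cells (1 × 10^4 per well) were plated onto compound and kept at 37°C, 5% CO2 for 72 h. Cells were fixed in 10% TCA for 30 min and stained with 0.4% SRB in 1% acetic acid for 30 min. Bound dye was dissolved in 10 mM Tris (pH 10.0) and read at 515 nm. Survival is given as % of DMSO-treated controls, screened at 50 μM.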

Structure (SMILES) | viability at 50 µM [%]
COC(=O)[C@@H]1Cc2c([nH]c3ccccc23)CN1C(=O)NCCc1ccccc1 | 1.3
COC(=O)[C@H]1Cc2c([nH]c3ccccc23)CN1S(=O)(=O)c1ccc(Br)cc1 | 30.6
COC(=O)[C@H]1Cc2c([nH]c3ccccc23)CN1C(=O)NC12CC3CC(CC(C3)C1)C2 | 9.9
CCCCCNC(=O)N1Cc2[nH]c3ccccc3c2C[C@H]1C(=O)OC | 40.3
